SMILES strings stand for the structures.

Data set [1] can be described thus: Inhibition of alpha glucosidase (unknown origin) assessed as p-nitrophenyl alpha-D-glucopyranoside conversion to p-nitrophenol after 30 mins by spectrophotometric analysis. The arrangement: species or system Homo sapiens.
A short description of data set [2]: Antioxidant activity assessed as nitric oxide scavenging activity after 150 mins by Greiss method. The data set is classed as functional.
The nature of data set [3]: Antioxidant activity assessed as hydroxyl radical scavenging activity after 15 mins by spectrophotometric analysis. The data set is classed as functional.
In data set [4] the test system is Radical scavenging activity. The experiment in a line: Antioxidant activity assessed as DPPH free radical scavenging activity by spectrophotometric analysis. The data set is classed as functional.
The target of data set [5] is T1, Albumin (Bos taurus, UniProt P02769). Briefly: Binding affinity to bovine serum albumin assessed decrease in fluorescence at 1 to 2.5 uM at 60 nm wavelength by fluorescence spectrophotometric analysis. The data set is classed as ADME. Particulars: cattle, isolated protein; call rule not given here. An outline of the steps: (§1)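 Synchronous fluorescence: BSA (2 μM) is titrated with compound over 0−2.5 μM. Spectra are recorded at wavelength differences Δλ = 15 nm and Δλ = 60 nm.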
T1 sequence (P02769 whole entry): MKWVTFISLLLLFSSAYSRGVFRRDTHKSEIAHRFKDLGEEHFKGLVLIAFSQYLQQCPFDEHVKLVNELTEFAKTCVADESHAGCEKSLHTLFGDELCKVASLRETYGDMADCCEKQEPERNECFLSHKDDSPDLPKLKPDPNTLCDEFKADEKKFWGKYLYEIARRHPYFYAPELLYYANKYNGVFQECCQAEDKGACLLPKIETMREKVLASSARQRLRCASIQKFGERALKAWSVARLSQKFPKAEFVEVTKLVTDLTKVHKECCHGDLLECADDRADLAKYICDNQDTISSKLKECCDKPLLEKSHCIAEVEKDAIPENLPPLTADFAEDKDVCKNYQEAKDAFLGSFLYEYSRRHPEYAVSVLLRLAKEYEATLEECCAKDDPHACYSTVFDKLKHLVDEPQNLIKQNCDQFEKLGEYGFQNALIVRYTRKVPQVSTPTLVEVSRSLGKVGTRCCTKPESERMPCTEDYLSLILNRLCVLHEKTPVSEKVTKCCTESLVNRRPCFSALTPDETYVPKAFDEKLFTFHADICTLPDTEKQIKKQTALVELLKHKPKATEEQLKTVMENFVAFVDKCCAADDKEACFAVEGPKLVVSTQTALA

The target in data set [6] is T1, Albumin. Briefly: Binding affinity to bovine serum albumin assessed decrease in fluorescence at 1 to 2.5 uM at 15 nm wavelength by fluorescence spectrophotometric analysis. It is filed as ADME. The conditions noted are these: cattle, isolated protein. The procedure, abridged:
as §1

In data set [7] the target is T1, Albumin. Briefly: Binding affinity to bovine serum albumin assessed blue shift at 3 uM by UV-vis spectrophotometric analysis. The conditions noted are these: cattle, isolated protein. The data set is classed as ADME.
The target of data set [8] is T1, Albumin. Briefly: Binding affinity to bovine serum albumin assessed as change in hypochromicity at 1 to 2.5 uM by spectrophotometric analysis relative to control. Particulars: cattle, isolated protein. The data set is classed as ADME.
Data set [9] addresses T1, Albumin. The experiment in a line: Binding affinity to bovine serum albumin assessed as decrease in fluorescence intensity by Stern-Volmer plot analysis. The data set is classed as ADME. The conditions noted are these: cattle, isolated protein. The procedure, abridged: (§2)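 Intrinsic fluorescence quenching: emission spectra of BSA (2 μM) are recorded with compound added over 0−2.5 μM. The quenching data are analysed by Stern–Volmer and Scatchard plots to give the quenching constant Kq, the binding constant and the number of binding sites n.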

The target of data set [10] is T1, Albumin. Briefly: Binding affinity to bovine serum albumin assessed as decrease in fluorescence intensity by Scatchard plot analysis. It is filed as ADME. The conditions noted are these: cattle, isolated protein. An outline of the steps: as §2
In data set [11] the test system is DNA. Briefly: Displacement of ethidium bromide from calf thymus DNA assessed as decrease in fluorescence intensity by Stern-Volmer plot analysis. It is filed as nucleic-acid assay. Particulars: Bos taurus. An outline of the steps:
(§3)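 Ethidium bromide displacement: emission of EB bound to CT-DNA (5 μM) is followed while compound is added over 0−50 μM. The Stern–Volmer Kq is the slope of I0/I versus [Q]. Kapp comes from KEB[EB] = Kapp[compound], taking the compound concentration at 50% loss of EB fluorescence, with KEB = 1.0 × 10^7 M−1 and [EB] = 5 μM.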

Data set [12] relates to DNA. Briefly: Displacement of ethidium bromide from calf thymus DNA assessed as decrease in fluorescence intensity by spectrophotometric analysis. It is filed as nucleic-acid assay. The conditions noted are these: Bos taurus. The procedure, abridged:
as §3

The subject of data set [13] is DNA. The experiment in a line: Displacement of ethidium bromide from calf thymus DNA assessed as […] at 1 to 50 uM by fluorescence spectrophotometric analysis relative to control. The data set is classed as nucleic-acid assay. The conditions noted are these: Bos taurus. The procedure, abridged: as §3
Data set [14] deals with DNA. Briefly: Binding affinity to calf thymus DNA assessed as change in hypochromicity at 50 uM by UV-vis titration relative to control. It is filed as nucleic-acid assay. Particulars: Bos taurus. An outline of the steps:
(§4)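 CT-DNA absorption titration: compound held at 50 μM while CT-DNA is raised over 0−25 μM, and electronic absorption spectra are recorded. The intrinsic binding constant Kb is fitted from [DNA]/(εa − εf) versus [DNA], with DNA counted in base pairs. εa = Aobs/[compound]; εf and εb are the free and fully bound extinction coefficients.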

Data set [15] concerns DNA. The experiment in a line: Binding affinity to calf thymus DNA by absorption titration. The data set is classed as nucleic-acid assay. The conditions noted are these: Bos taurus. An outline of the steps: as §4
In data set [16] the test system is HCT-116. The experiment in a line: Cytotoxicity against human HCT116 cells incubated for 24 hrs followed by compound washout measured after 48 hrs by MTT assay. The data set is classed as functional, cell-based.
Data set [17] concerns AGS. The experiment in a line: Cytotoxicity against human AGS cells incubated for 24 hrs followed by compound washout measured after 48 hrs by MTT assay. The data set is classed as functional, cell-based.
For data set [18], the system named is HeLa. The experiment in a line: Cytotoxicity against human HeLa cells incubated for 24 hrs followed by compound washout measured after 48 hrs by MTT assay. The data set is classed as functional, cell-based.

On to `C[C@H]1O[C@H](O[C@H]2[C@H](O)[C@@H](O)[C@@H](O[C@H]3[C@H](O)[C@@H](O)C(O)O[C@@H]3CO)O[C@@H]2CO)[C@H](O)[C@@H](O)[C@@H]1N[C@H]1C=C(CO)[C@@H](O)[C@H](O)[C@H]1O` (stereo not given in full) [ACARBOSE], for which the IC50 in [1] was found to be 15.2 µM.
Consider `C[C@@H]1O[C@@H](OC[C@H]2O[C@@H](Oc3c(-c4ccc(O)c(O)c4)oc4cc(O)cc(O)c4c3=O)[C@H](O)[C@@H](O)[C@@H]2O)[C@H](O)[C@H](O)[C@H]1O` [RUTIN], for which the half-maximal inhibitory concentration (IC50) in data set [2] stood at 4.7 µM; in [3] it was 19.4 µM; in [4], 4.7 µM.
Turning to `Cc1cc(C(C)(C)C)c(O)c(C(C)(C)C)c1` [BUTYLATED HYDROXYTOLUENE], the figures for the IC50 in data set [2], in data set [3] and in [4] were 8.6 µM, 11.5 µM and 4.5 µM, respectively.
`COc1cc2c(cc1-c1c(OC)ccc3c1[nH]c1c4c(c(C)cc13)OC(C)(C/C=C(\C)CCC=C(C)C)C=C4)c1cc(C)c3c(c1n2C)C=CC(C)(C/C=C(\C)CCC=C(C)C)O3` (stereo not given): the Activity result in data set [5] is “Active”; in data set [6] it was “Active”; in data set [7], “Active”; in [8], 36%; in [13] it was 28%; in [14], 54%. In addition, the Kq in [9] is 2.21 ×10⁵ /M; in data set [11], 0.3 ×10⁵ /M. Further, the Kb amounted to 0.09 ×10⁴ /M in [10] and 2 ×10⁵ /M in data set [15]. In addition, the Kapp in data set [12] came to 0.13 ×10⁵ /M. Further, the IC50 in data set [1] stood at 69 µM; in data set [2], 8.6 µM; in [3], 13.2 µM; in data set [4], 41.8 µM.
As to `COc1ccc2c([nH]c3c4c(c(C)cc32)OC(C)(C/C=C(\C)CCC=C(C)C)C=C4)c1-c1ccc2[nH]c3c4c(c(C)cc3c2c1O)OC(C)(C/C=C(\C)CCC=C(C)C)C=C4` (stereo not given), the Activity entry in [5] was “Active”; in data set [6] it was “Active”; in [7], “Active”; in data set [8] it was 36%; in data set [13] it was 22%; in [14] it was 55%. The figures for the Kq in [9] and in [11] were 2.2 ×10⁵ /M and 0.1 ×10⁵ /M, respectively. The results for the Kb in data set [10] and in data set [15] were 0.72 ×10⁴ /M and 2.2 ×10⁵ /M, respectively. Moreover, the Kapp in data set [12] turned out to be 0.5 ×10⁵ /M. In addition, the IC50 in data set [1] turned out to be 41.2 µM; in data set [2], 7.2 µM; in data set [3], 8.8 µM; in data set [4], 31.1 µM.
As to `COc1ccc2c([nH]c3c4c(c(C)cc32)OC(C)(C/C=C(\C)CCC=C(C)C)C=C4)c1-c1c(O)ccc2[nH]c3c4c(c(C)cc3c12)OC(C)(C/C=C(\C)CCC=C(C)C)C=C4` (stereo not given), the Activity entry in data set [5] was “Active”; in [6], “Active”; in data set [7], “Active”; in data set [8], 47%; in data set [13], 44%; in [14] it was 82%. In addition, the IC50 in [16] was 22.3 µM; in [17], 23.2 µM; in data set [18] it was 17.2 µM; in data set [1], 45.4 µM; in [2], 6.5 µM; in [3], 12.3 µM. Besides, in data set [4], the concentration for half-maximal inhibition (IC50) was found to be 31.9 µM. Further, the Kq in [9] was 3.52 ×10⁵ /M; in data set [11], 0.32 ×10⁵ /M. For the same compound, the Kb in data set [10] was found to be 1.02 ×10⁴ /M; in data set [15], 4.3 ×10⁵ /M. The Kapp in data set [12] is 1.6 ×10⁵ /M.

The values are drawn from ChEMBL document CHEMBL2385037, “Bioactive dimeric carbazole alkaloids from Murraya koenigii” (J Nat Prod, 2013).
